# Key:
# [1] = target: DNA topoisomerase 2-alpha (Homo sapiens) (UniProt P11388); assay: Inhibition of full-length human recombinant topoisomerase 2-alpha mediated relaxation and cleavage of supercoiled pBR322 plasmid DNA to linear DNA by ethidium bromide staining based gel electrophoresis assay
# Method in brief: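 Recombinant full-length human topoisomerase IIα with supercoiled pBR322 DNA at 37 °C. Components mixed on ice before drug addition. Complexes trapped with SDS; products run on ethidium bromide gels. Linear DNA identified against a HindIII-linearized marker; repeated on three days.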
# [2] = system: MCF7; assay: Cytotoxicity against human MCF7 cells assessed as cell growth at 50 uM by SRB assay; format: functional; details: read-out: Activity
# [3] = system: CCRF-CEM; assay: Cytotoxicity against human CCRF-CEM cells by SRB assay; format: functional
# [4] = system: HCT-116; assay: Cytotoxicity against human HCT116 cells by SRB assay; format: functional
# Method in brief: (§1)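 Measured in the NCI-60 human tumour cell line panel using five-dose testing. Growth was recorded at each dose for each cell line, and a GI50 was derived for each line.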
# [5] = system: HCT-15; assay: Cytotoxicity against human HCT15 cells by SRB assay; format: functional; method in brief: as §1
# [6] = system: SNB-75; assay: Cytotoxicity against human SNB75 cells by SRB assay; format: functional
# Method in brief: (§2)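 NCI-60 panel screen; 5-dose testing giving GI50 per cell line, plus a single 10 µM one-dose test. Method details not given beyond the NCI screen.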
# [7] = system: LOX IMVI; assay: Cytotoxicity against human LOXIMVI cells by SRB assay; format: functional; method in brief: as §2
# [8] = system: SK-MEL-2; assay: Cytotoxicity against human SK-MEL-2 cells by SRB assay; format: functional; method in brief: as §2
# [9] = system: RPMI-8226; assay: Cytotoxicity against human RPMI8226 cells assessed as cell growth at 0.005 uM by SRB assay; format: functional; details: read-out: Activity
# [10] = system: HOP-62; assay: Cytotoxicity against human HOP62 cells assessed as cell growth at 0.005 uM by SRB assay; format: functional; details: read-out: Activity; method in brief: as §1
# [11] = system: HOP-92; assay: Cytotoxicity against human HOP92 cells assessed as cell growth at 0.005 uM by SRB assay; format: functional; details: read-out: Activity; method in brief: as §1
# [12] = system: SW-620; assay: Cytotoxicity against human SW620 cells assessed as cell growth at 0.005 uM by SRB assay; format: functional; details: read-out: Activity
# [13] = system: SNB-19; assay: Cytotoxicity against human SNB19 cells assessed as cell growth at 0.005 uM by SRB assay; format: functional; details: read-out: Activity
# [14] = system: SK-MEL-2; assay: Cytotoxicity against human SK-MEL-2 cells assessed as cell growth at 0.005 uM by SRB assay; format: functional; details: read-out: Activity
# [15] = system: UACC-257; assay: Cytotoxicity against human UACC257 cells assessed as cell growth at 0.005 uM by SRB assay; format: functional; details: read-out: Activity
# [16] = system: IGROV-1; assay: Cytotoxicity against human IGROV1 cells assessed as cell growth at 0.005 uM by SRB assay; format: functional; details: read-out: Activity; method in brief: as §1
# [17] = system: OVCAR-3; assay: Cytotoxicity against human OVCAR3 cells assessed as cell growth at 0.005 uM by SRB assay; format: functional; details: read-out: Activity
# [18] = system: OVCAR-5; assay: Cytotoxicity against human OVCAR5 cells assessed as cell growth at 0.005 uM by SRB assay; format: functional; details: read-out: Activity
# [19] = system: A498; assay: Cytotoxicity against human A498 cells assessed as cell growth at 0.005 uM by SRB assay; format: functional; details: read-out: Activity
# [20] = system: SN12C; assay: Cytotoxicity against human SN12C cells assessed as cell growth at 0.005 uM by SRB assay; format: functional; details: read-out: Activity
# [21] = system: TK-10; assay: Cytotoxicity against human TK10 cells assessed as cell growth at 0.005 uM by SRB assay; format: functional; details: read-out: Activity
# [22] = system: PC-3; assay: Cytotoxicity against human PC3 cells assessed as cell growth at 0.005 uM by SRB assay; format: functional; details: read-out: Activity
# [23] = system: MDA-MB-468; assay: Cytotoxicity against human MDA-MB-468 cells assessed as cell growth at 0.005 uM by SRB assay; format: functional; details: read-out: Activity
# [24] = system: NCI-H322M; assay: Cytotoxicity against human NCI-H322M cells assessed as cell growth at 0.05 uM by SRB assay; format: functional; details: read-out: Activity
# [25] = system: SF-539; assay: Cytotoxicity against human SF539 cells assessed as cell growth at 0.05 uM by SRB assay; format: functional; details: read-out: Activity
# [26] = system: U-251; assay: Cytotoxicity against human U251 cells assessed as cell growth at 0.05 uM by SRB assay; format: functional; details: read-out: Activity
# [27] = Cytotoxicity against human NCI-ADR-RES cells assessed as cell growth at 0.05 uM by SRB assay; format: functional; details: read-out: Activity
# [28] = system: UO-31; assay: Cytotoxicity against human UO31 cells assessed as cell growth at 0.05 uM by SRB assay; format: functional; details: read-out: Activity
# [29] = Cytotoxicity against human Hs578T cells assessed as cell growth at 0.05 uM by SRB assay; format: functional; details: Hs-578T, read-out: Activity; method in brief: as §1
# [30] = system: HL-60(TB); assay: Cytotoxicity against human HL-60(TB) cells assessed as cell growth at 0.5 uM by SRB assay; format: functional; details: read-out: Activity; method in brief: as §1
# [31] = system: NCI-H226; assay: Cytotoxicity against human NCI-H226 cells assessed as cell growth at 0.5 uM by SRB assay; format: functional; details: read-out: Activity
# [32] = system: HCT-15; assay: Cytotoxicity against human HCT15 cells assessed as cell growth at 0.5 uM by SRB assay; format: functional; details: read-out: Activity; method in brief: as §1
# [33] = system: TK-10; assay: Cytotoxicity against human TK10 cells assessed as cell growth at 0.5 uM by SRB assay; format: functional; details: read-out: Activity
# [34] = system: MDA-MB-231; assay: Cytotoxicity against human MDA-MB-231/ATCC cells assessed as cell growth at 0.5 uM by SRB assay; format: functional; details: read-out: Activity
# [35] = system: RPMI-8226; assay: Cytotoxicity against human RPMI8226 cells assessed as cell growth at 5 uM by SRB assay; format: functional; details: read-out: Activity
# [36] = system: SR; assay: Cytotoxicity against human SR cells assessed as cell growth at 5 uM by SRB assay; format: functional; details: read-out: Activity
# [37] = system: NCI-H226; assay: Cytotoxicity against human NCI-H226 cells assessed as cell growth at 5 uM by SRB assay; format: functional; details: read-out: Activity
# [38] = system: SF-539; assay: Cytotoxicity against human SF539 cells assessed as cell growth at 5 uM by SRB assay; format: functional; details: read-out: Activity
# [39] = system: M14; assay: Cytotoxicity against human M14 cells assessed as cell growth at 5 uM by SRB assay; format: functional; details: read-out: Activity
# [40] = system: SK-MEL-2; assay: Cytotoxicity against human SK-MEL-2 cells assessed as cell growth at 5 uM by SRB assay; format: functional; details: read-out: Activity
# [41] = system: UACC-257; assay: Cytotoxicity against human UACC257 cells assessed as cell growth at 5 uM by SRB assay; format: functional; details: read-out: Activity
# [42] = read-out: LC50 (the source's name)
# [43] = read-out: pLC50 (the source's name) (converted)
# Sequence of DNA topoisomerase 2-alpha (Homo sapiens) (P11388 whole entry): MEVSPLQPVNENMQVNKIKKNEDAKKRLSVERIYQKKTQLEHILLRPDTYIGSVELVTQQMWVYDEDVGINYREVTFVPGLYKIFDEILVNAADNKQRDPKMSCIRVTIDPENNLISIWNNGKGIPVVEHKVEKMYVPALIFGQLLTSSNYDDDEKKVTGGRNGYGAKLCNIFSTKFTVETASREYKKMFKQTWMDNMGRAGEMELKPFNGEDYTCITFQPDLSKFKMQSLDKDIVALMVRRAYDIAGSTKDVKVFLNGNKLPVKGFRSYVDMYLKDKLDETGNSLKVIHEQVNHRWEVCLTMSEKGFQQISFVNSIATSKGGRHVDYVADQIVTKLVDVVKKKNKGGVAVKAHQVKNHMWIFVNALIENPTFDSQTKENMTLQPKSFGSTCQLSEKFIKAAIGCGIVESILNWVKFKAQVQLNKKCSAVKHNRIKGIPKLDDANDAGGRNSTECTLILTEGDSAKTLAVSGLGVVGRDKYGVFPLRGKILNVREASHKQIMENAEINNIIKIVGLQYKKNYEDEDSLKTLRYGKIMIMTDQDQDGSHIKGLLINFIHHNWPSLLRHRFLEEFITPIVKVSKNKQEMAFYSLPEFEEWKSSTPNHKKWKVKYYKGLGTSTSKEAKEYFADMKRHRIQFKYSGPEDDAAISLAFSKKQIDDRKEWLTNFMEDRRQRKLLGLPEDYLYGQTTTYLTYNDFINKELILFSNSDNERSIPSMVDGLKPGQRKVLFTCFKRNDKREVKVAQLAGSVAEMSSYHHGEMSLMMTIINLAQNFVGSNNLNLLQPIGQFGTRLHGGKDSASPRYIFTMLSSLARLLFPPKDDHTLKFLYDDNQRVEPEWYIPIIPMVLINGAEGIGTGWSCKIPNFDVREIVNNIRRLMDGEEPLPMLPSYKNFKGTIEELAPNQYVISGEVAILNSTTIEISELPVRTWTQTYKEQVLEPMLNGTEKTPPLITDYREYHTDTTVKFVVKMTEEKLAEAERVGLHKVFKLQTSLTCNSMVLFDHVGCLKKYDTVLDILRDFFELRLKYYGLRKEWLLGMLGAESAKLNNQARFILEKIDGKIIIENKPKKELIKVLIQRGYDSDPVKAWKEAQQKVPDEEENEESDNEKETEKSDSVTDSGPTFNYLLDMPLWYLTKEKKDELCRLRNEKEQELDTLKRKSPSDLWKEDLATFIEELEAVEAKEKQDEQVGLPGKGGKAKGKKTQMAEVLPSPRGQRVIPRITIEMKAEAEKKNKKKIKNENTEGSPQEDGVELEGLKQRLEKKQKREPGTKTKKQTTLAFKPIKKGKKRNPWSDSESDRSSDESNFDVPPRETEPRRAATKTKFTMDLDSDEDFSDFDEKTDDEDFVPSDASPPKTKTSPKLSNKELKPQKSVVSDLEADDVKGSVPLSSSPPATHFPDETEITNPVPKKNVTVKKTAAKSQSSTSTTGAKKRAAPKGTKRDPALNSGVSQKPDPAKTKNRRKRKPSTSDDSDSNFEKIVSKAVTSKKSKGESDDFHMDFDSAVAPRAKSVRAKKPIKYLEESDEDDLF
compound,measurement,setting,value
COc1cc([C@@H]2c3cc4c(cc3[C@@H](NC(=O)CN3CCN(CCCCCCN5CCN(CC(=O)N[C@@H]6c7cc8c(cc7[C@@H](c7cc(OC)c(O)c(OC)c7)[C@H]7C(=O)OC[C@@H]76)OCO8)CC5)CC3)[C@H]3COC(=O)[C@H]23)OCO4)cc(OC)c1O,Effect on topoisomerase 2-alpha DNA cleavage (qualitative),[1],Dose-dependent effect
same,growth at 50 µM,[2],7%
same,GI50,[3]; read-out: GI50,0.253 µM
same,CC50,[3]; [42],> 50 µM
same,TGI,[3]; read-out: TGI,> 50 µM
same,GI50,[3]; read-out: pGI50 (converted),0.251 µM
same,CC50,[3]; [43],> 50.1 µM
same,TGI,[3]; read-out: pTGI,> 50.1 µM
same,GI50,[4]; read-out: GI50,1.63 µM
same,CC50,[4]; [42],> 50 µM
same,TGI,[4]; read-out: TGI,> 50 µM
same,GI50,[4]; read-out: pGI50 (converted),1.62 µM
same,CC50,[4]; [43],> 50.1 µM
same,TGI,[4]; read-out: pTGI (converted),> 50.1 µM
same,GI50,[5]; read-out: GI50,> 50 µM
same,CC50,[5]; [42],> 50 µM
same,TGI,[5]; read-out: TGI,> 50 µM
same,GI50,[5]; read-out: pGI50 (converted),> 50.1 µM
same,CC50,[5]; [43],> 50.1 µM
same,TGI,[5]; read-out: pTGI (converted),> 50.1 µM
same,GI50,[6]; read-out: GI50,0.957 µM
same,CC50,[6]; [42],> 50 µM
same,TGI,[6]; read-out: TGI,12.8 µM
same,GI50,[6]; read-out: pGI50 (converted),0.955 µM
same,CC50,[6]; [43],> 50.1 µM
same,TGI,[6]; read-out: pTGI (converted),12.9 µM
same,GI50,[7]; read-out: GI50,0.966 µM
same,CC50,[7]; [42],> 50 µM
same,TGI,[7]; read-out: TGI,28 µM
same,GI50,[7]; read-out: pGI50 (converted),0.977 µM
same,CC50,[7]; [43],> 50.1 µM
same,TGI,[7]; read-out: pTGI (converted),28.2 µM
same,GI50,[8]; read-out: GI50,11.3 µM
same,CC50,[8]; [42],> 50 µM
same,TGI,[8]; read-out: TGI,35.5 µM
same,GI50,[8]; read-out: pGI50 (converted),11.2 µM
same,CC50,[8]; [43],> 50.1 µM
same,TGI,[8]; read-out: pTGI (converted),35.5 µM
same,growth at 0.005 µM,[9],102%
same,growth at 0.005 µM,[10],95%
same,growth at 0.005 µM,[11],88%
same,growth at 0.005 µM,[12],97%
same,growth at 0.005 µM,[13],97%
same,growth at 0.005 µM,[14],102%
same,growth at 0.005 µM,[15],99%
same,growth at 0.005 µM,[16],111%
same,growth at 0.005 µM,[17],110%
same,growth at 0.005 µM,[18],93%
same,growth at 0.005 µM,[19],82%
same,growth at 0.005 µM,[20],96%
same,growth at 0.005 µM,[21],101%
same,growth at 0.005 µM,[22],93%
same,growth at 0.005 µM,[23],91%
same,growth at 0.05 µM,[24],105%
same,growth at 0.05 µM,[25],96%
same,growth at 0.05 µM,[26],101%
same,growth at 0.05 µM,[27],103%
same,growth at 0.05 µM,[28],97%
same,growth at 0.05 µM,[29],90%
same,growth at 0.5 µM,[30],60%
same,growth at 0.5 µM,[31],73%
same,growth at 0.5 µM,[32],90%
same,growth at 0.5 µM,[33],89%
same,growth at 0.5 µM,[34],97%
same,growth at 5 µM,[35],-1%
same,growth at 5 µM,[36],6%
same,growth at 5 µM,[37],52%
same,growth at 5 µM,[38],12%
same,growth at 5 µM,[39],35%
same,growth at 5 µM,[40],86%
same,growth at 5 µM,[41],62%

# — ChEMBL document CHEMBL3588757, “Structure-based design, synthesis and biological testing of piperazine-linked bis-epipodophyllotoxin etoposide analogs” (Bioorg Med Chem, 2015)
